Results published in ChEMBL document CHEMBL1770099, “Aromatic ring functionalization of benzolactam derivatives: new potent dopamine D3 receptor ligands” (Bioorg Med Chem Lett, 2011).

Experiments:
[1] = biological target: T1, D(3) dopamine receptor (Homo sapiens, UniProt P35462); assay: Displacement of [3H]Spiperone from human dopamine D3 receptor expressed in CHO cells; type: cell-based
[2] = biological target: T2, D(2) dopamine receptor (Homo sapiens, UniProt P14416); assay: Displacement of [3H]Spiperone from human dopamine D2 long receptor expressed in CHO cells; type: cell-based
T2 sequence (P14416 whole entry): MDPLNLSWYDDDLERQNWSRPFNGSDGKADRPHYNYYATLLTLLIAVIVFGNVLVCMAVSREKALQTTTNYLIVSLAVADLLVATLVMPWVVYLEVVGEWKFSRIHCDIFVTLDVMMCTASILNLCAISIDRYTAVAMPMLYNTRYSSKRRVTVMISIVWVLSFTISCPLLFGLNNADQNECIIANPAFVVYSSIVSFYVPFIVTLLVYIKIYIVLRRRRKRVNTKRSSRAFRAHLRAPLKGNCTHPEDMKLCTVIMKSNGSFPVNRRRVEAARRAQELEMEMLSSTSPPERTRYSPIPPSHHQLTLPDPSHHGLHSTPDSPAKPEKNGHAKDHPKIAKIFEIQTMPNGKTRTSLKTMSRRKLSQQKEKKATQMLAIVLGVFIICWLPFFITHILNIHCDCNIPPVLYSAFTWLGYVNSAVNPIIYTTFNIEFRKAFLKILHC
Procedure, shortened: (§1)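 Competition for [3H]spiperone binding to cloned human receptor (D2long, D2short or D4.4) stably expressed in CHO cells; Ki values are means of two to four individual competition experiments, each run in triplicate.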

[3] = biological target: T1, D(3) dopamine receptor; assay: Agonist activity at human dopamine D3 receptor expressed in dhfr-deficient CHO cells assessed as [3H]thymidine incorporation; type: functional, cell-based
[4] = biological target: 5-hydroxytryptamine receptor 2A (Sus scrofa, UniProt P50129); assay: Displacement of [3H]Ketanserin from pig 5-HT2 receptor
Sequence of 5-hydroxytryptamine receptor 2A (P50129 whole entry): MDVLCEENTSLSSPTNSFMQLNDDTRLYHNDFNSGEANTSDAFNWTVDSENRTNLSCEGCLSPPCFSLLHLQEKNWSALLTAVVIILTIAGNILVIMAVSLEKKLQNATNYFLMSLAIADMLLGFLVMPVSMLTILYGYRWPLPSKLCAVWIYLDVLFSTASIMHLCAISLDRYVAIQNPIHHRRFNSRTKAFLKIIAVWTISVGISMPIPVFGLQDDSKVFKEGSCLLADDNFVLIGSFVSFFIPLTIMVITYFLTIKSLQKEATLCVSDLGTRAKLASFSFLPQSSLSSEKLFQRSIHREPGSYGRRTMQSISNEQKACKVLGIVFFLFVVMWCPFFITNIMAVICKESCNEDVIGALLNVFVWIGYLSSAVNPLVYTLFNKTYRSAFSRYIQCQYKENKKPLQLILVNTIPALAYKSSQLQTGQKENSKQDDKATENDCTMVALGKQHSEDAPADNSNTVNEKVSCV

[5] = biological target: D(1A) dopamine receptor (Sus scrofa, UniProt P50130); assay: Displacement of [3H]SCH-23390 from dopamine D1 receptor in pig striatal membranes; type: cell membranes, Striatum, Membrane
Sequence of D(1A) dopamine receptor (P50130 whole entry): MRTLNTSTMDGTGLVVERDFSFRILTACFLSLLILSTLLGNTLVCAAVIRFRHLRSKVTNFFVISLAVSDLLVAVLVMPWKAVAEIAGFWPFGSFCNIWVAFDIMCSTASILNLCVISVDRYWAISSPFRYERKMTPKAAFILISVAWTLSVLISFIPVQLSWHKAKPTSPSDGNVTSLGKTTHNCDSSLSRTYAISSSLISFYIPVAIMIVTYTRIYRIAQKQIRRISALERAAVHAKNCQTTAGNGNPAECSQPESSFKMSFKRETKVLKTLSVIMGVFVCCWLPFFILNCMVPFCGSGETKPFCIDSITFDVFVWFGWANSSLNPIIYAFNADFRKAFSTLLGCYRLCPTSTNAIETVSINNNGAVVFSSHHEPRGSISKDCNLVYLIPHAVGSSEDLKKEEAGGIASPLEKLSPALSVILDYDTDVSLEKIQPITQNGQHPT
Procedure, shortened: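 Competition binding with D1-selective radioligand [3H]SCH23390 on porcine striatal membranes; Ki values are means of two to four individual competition experiments, each run in triplicate.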

[6] = biological target: T2, D(2) dopamine receptor; assay: Displacement of [3H]Spiperone from human dopamine D2 short receptor expressed in CHO cells; type: cell-based; procedure, shortened: as §1
[7] = Displacement of [3H]WAY-100635 from pig 5-HT1A receptor; design: species or system Sus scrofa
[8] = Displacement of [3H]Prazosin from pig adrenergic alpha1 receptor; design: species or system Sus scrofa
[9] = biological target: T3, D(4) dopamine receptor (Homo sapiens, UniProt P21917); assay: Displacement of [3H]Spiperone from human dopamine D4.4 receptor expressed in CHO cells; type: cell-based; procedure, shortened: as §1
T3 sequence (P21917 whole entry): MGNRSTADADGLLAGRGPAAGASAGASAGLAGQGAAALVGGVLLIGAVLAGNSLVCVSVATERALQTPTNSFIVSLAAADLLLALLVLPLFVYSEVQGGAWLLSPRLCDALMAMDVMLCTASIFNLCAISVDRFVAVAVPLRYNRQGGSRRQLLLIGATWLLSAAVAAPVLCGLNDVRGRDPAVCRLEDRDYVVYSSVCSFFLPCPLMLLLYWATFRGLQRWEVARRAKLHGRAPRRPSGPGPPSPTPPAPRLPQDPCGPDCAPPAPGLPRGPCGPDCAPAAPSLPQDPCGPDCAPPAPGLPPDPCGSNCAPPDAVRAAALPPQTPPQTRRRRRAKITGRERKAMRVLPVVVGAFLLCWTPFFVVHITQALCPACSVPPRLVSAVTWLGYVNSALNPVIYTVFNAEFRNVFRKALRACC

[10] = biological target: T1, D(3) dopamine receptor; assay: Binding affinity to dopamine D3 receptor
[11] = Selectivity ratio of Ki for dopamine D2 long receptor to Ki for dopamine D3 receptor

T1 sequence (P35462 whole entry): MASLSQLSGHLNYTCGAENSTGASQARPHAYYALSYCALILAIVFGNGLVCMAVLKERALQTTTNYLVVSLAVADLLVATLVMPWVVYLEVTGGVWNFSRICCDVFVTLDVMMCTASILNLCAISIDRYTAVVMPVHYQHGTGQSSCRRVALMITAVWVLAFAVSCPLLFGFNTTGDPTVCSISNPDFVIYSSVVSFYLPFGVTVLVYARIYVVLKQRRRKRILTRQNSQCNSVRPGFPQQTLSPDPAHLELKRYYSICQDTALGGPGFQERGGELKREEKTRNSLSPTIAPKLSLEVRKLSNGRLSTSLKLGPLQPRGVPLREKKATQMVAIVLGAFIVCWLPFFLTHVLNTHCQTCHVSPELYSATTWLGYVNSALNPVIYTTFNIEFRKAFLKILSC

SMILES	Ki [1] [nM]	Ki [2] [nM]	EC50 [3] [nM]	Ki [4] [nM]	Ki [5] [nM]	Ki [6] [nM]	Ki [7] [nM]	Ki [8] [nM]	Ki [9] [nM]	Ki [10] [nM]	Ratio Ki [11]
Cc1nc(-c2ccc(C(=O)N[C@H]3CC[C@H](CCN4CCc5ccc(S(C)(=O)=O)cc5CC4)CC3)cc2)no1	–	–	–	–	–	–	–	–	–	4	100
COc1ccc2c(c1)CCCN(CCCCN1CCN(c3ccccc3OC)CC1)C2=O	0.27	3.2	–	810	2100	0.93	2.5	3.7	3	–	–
CC(=O)Nc1ccc(CCN2C[C@@H]3COc4ccc(C#N)cc4[C@H]3C2)cc1	–	–	–	–	–	–	–	–	–	2	37
COc1ccccc1N1CCN(CCCCNC(=O)c2ccc(-c3ccc(C(C)=O)cc3)cc2)CC1	–	–	–	–	–	–	–	–	–	–	130
C#Cc1ccc2c(c1)CCN(CCCCN1CCN(c3ccccc3OC)CC1)C2=O	0.5	24	–	920	1900	8.8	14	2.4	4.1	–	–
COc1ccccc1N1CCN(CCCCN2CCCc3cc(-c4cccs4)ccc3C2=O)CC1	0.29	5.1	–	530	920	2.1	68	9.7	2.9	–	–
COc1ccccc1N1CCN(CCCCN2CCCc3ccccc3C2=O)CC1	0.27	3.9	0.33	1100	2900	1.5	1.7	5.7	1.3	–	–
COc1ccccc1N1CCN(CCCCN2CCc3cc(F)ccc3C2=O)CC1	1.6	26	–	840	2300	9.2	1.7	3.1	2.8	–	–
COc1ccccc1N1CCN(CCCCN2CCc3cc(C#N)ccc3C2=O)CC1	1.3	38	–	430	3200	22	3.8	3.8	6.1	–	–
COc1ccccc1N1CCN(CCCCN2CCc3ccccc3C2=O)CC1	–	21	–	990	2500	7	2.4	2.3	1.9	–	–

More lines, in order of falling Ki [4], values ahead:

Ki [1] [nM]	Ki [2] [nM]	EC50 [3] [nM]	Ki [4] [nM]	Ki [5] [nM]	Ki [6] [nM]	Ki [7] [nM]	Ki [8] [nM]	Ki [9] [nM]	Ki [10] [nM]	Ratio Ki [11]	SMILES
0.25	38	3.3	330	640	15	38	5.4	3.4	–	–	COc1ccccc1N1CCN(CCCCN2CCc3cc(-c4ccccc4)ccc3C2=O)CC1
0.21	16	2.3	330	580	4.8	19	1.6	3.3	–	–	COc1ccccc1N1CCN(CCCCN2CCc3cc(-c4ccco4)ccc3C2=O)CC1
12	52	–	230	220	63	47	1.3	9.8	–	–	COc1ccccc1N1CCN(CCCCN2CCc3c(cccc3-c3ccccc3)C2=O)CC1
0.12	11	2.8	190	480	6.9	6.2	3.7	2.3	–	–	COc1ccccc1N1CCN(CCCCN2CCc3cc(-c4cccs4)ccc3C2=O)CC1
0.12	–	–	160	380	–	13	2.2	3.4	–	–	COc1ccccc1N1CCN(CCCCN2CCc3cc(-c4ccncc4)ccc3C2=O)CC1
